Source: PubChem (Johns Hopkins Ion Channel Center)
TRPC4 act: activators of mouse TRPC4 channel, primary screen, Fluo4 calcium, HEK293 TRPC4beta/mu-opioid cells | Short transient receptor potential channel 4 (Mus musculus), Q9QUQ5 | Fluo4 calcium fluorescence; hits give high values | B-score at 10 µM | 310,000 tested, 0.49% active | AID 2237, 2010;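 active = B-score above 5 SD of library B-scores, and initial fluorescence ratio not above library mean plus 5 SD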;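 note: positive B-score marks a calcium rise read as TRPC4 activation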
Target sequence (Q9QUQ5 whole entry, looked up): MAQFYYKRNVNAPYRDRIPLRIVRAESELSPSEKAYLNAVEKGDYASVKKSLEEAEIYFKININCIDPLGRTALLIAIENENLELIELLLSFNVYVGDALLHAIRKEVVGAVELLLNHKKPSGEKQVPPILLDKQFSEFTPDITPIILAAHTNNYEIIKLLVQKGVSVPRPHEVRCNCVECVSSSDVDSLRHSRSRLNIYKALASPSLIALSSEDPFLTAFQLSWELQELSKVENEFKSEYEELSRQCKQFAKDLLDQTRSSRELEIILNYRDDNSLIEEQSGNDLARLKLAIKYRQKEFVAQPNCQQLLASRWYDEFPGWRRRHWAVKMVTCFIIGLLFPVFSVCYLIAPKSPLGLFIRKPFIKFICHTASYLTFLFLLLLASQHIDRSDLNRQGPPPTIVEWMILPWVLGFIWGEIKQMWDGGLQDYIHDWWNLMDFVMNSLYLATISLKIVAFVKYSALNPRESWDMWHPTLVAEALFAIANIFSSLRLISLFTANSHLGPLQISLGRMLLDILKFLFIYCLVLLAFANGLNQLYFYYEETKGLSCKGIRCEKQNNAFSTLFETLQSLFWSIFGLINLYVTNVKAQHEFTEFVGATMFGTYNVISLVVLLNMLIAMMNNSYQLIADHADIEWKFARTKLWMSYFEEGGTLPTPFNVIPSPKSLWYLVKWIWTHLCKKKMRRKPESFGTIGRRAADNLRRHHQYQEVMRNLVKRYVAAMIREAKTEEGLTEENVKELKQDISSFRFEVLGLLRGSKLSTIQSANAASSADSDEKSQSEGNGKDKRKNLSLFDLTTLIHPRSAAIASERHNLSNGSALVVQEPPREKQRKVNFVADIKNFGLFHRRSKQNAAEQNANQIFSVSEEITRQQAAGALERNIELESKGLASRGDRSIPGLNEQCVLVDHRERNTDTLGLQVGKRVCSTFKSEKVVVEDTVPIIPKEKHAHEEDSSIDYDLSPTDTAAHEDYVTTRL
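Test system: HEK293 cells stably co-expressing mouse TRPC4beta and mu-opioid receptor | Schedule: Fluo4 dye loading 45 min at room temperature, 110 s recording | Measured by: Kinetic Fluo4 calcium fluorescence, 5 s baseline at 1 Hz | Evaluation: B score of integrated ratio | Controls: Buffer (low) and maximal DAMGO (high)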
TRPC4 block: inhibitors of mouse TRPC4 channel, primary screen, Fluo4 calcium, HEK293 TRPC4beta/mu-opioid cells. Short transient receptor potential channel 4 (Mus musculus), Q9QUQ5. DAMGO-evoked Fluo4 calcium flux; hits give low values. B-score at 10 µM. 300,000 tested, 0.39% active;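 active = B-score over 3 SD under the library average, no early fluorescence shift, positive overall ratio signal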
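Assay system – HEK293 line stably carrying TRPC4beta and mu-opioid receptor · Doses – single dose · Detection – Fluo4 calcium-dye fluorescence, kinetic read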
TRPC4 potent: positive allosteric modulators of TRPC4, primary screen, cell-based, mouse TRPC4beta, HEK293 mu-opioid, Fluo-4 calcium; DAMGO EC20, Fluo-4 Ca2+ flux; hits give high values; B-score at 10 µM; 310,000 tested, 0.42% active;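 active = B-score of calcium response area above 5 SD of library B-scores, with initial fluorescence ratio within 5 SD of library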;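 note: B-score of integrated fluorescence ratio over time as area under calcium response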
TRPC6 inh: mouse TRPC6 channel inhibitors, primary screen, cell-based, HEK293, membrane potential dye. Short transient receptor potential channel 6 (Mus musculus), Q61143. ACh-evoked depolarization; hits give low values. B-score at 10 µM. 310,000 tested, 1.1% active;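 active = B-score under library mean minus 3 SD, initial fluorescence not abnormally high, positive integrated signal ratio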;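 note: B-score derived from integrated fluorescence ratio over the kinetic read; more negative B-score means stronger inhibition of depolarization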
TRPC6 act: mouse TRPC6 channel activators, primary screen, cell-based, HEK293, membrane potential dye; AID 2550, 2010; 310,000 tested, 0.13% active; HEK293-TRPC6 membrane potential dye fluorescence; hits give high values; Short transient receptor potential channel 6 (Mus musculus), Q61143; B-score at 10 µM;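 active = B-score of the integrated fluorescence ratio above library mean plus 3 SD, and starting fluorescence ratio within library mean plus 5 SD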;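 note: higher score means more depolarization so channel activation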
The depositor's hits bear a star; i = inactive. Hits are enriched below; roughly 2.3% of the tested compounds scored in any of these assays.

SMILES	TRPC4 act	TRPC4 block	TRPC4 potent	TRPC6 inh	TRPC6 act
COc1cc(C(=O)NNC(=S)NC(=O)c2ccccc2C)cc(OC)c1OC	i	i	i	i	i
O=C(Cn1cc([N+](=O)[O-])ccc1=O)N1CCCc2ccccc21	i	i	i	i	i
N#CC(C#N)=C(Nc1ccc(F)cc1)SCc1cccc(Br)c1	i	i	i	i	i
CCOc1ccc(NC2CCCCC2NS(=O)(=O)c2ccccc2)cc1 (stereo not drawn)	i	i	i	i	i
CC(=O)c1ccc(N2CCN(c3ccc(S(=O)(=O)NCCCN(C)C)cc3[N+](=O)[O-])CC2)cc1	i	i	26*	i	i
CC(OC(=O)CNC(=O)c1ccccc1F)C(=O)Nc1nc(-c2ccccc2)cs1 (stereo not drawn)	i	-6*	i	i	i
Cc1ccc(C)c(N2CCN(CCCc3ccccc3)CC2)c1	i	i	i	i	i
CC1(C)CC(=O)c2sc(NC(=O)C3CC3)nc2C1	i	i	i	i	i
COc1ccc(-c2c(C(F)(F)F)nn(C)c2NC(=O)CSCC(=O)O)cc1	i	i	i	i	i
N#Cc1ccc(S(=O)(=O)NC2CCCCNC2=O)cc1 (stereo not drawn)	i	i	i	i	i
COC(=O)CCC(=O)OC1(C)C(=O)C=C2C=C(C3CC3)N(CCc3ccccn3)C=C2C1=O (stereo not drawn)	i	i	i	i	i
CCOc1ccc(CN2CCN(C(=O)c3ccccc3)CC2)cc1	i	-7*	i	i	i
COCCNC(=O)CSc1n[nH]c(=O)n1CCc1ccccc1	i	i	i	i	i
CC1(C)CC(=O)C(C=NCCN2CCN(C(=O)CCl)CC2)=C(O)C1	i	i	34*	i	i
O=C(CNCc1ccccn1)Nc1ccc([N+](=O)[O-])cc1C(=O)Nc1ccccc1F	i	i	i	i	i
O=C(C(=O)N1CCN(c2ccc([N+](=O)[O-])cc2)CC1)c1cn(CC(=O)N2CCOCC2)c2ccccc12	i	i	i	i	i
COc1cccc(C(=O)NC2CCN(CC(=O)Nc3ccccc3Cl)CC2)c1	i	i	i	i	i
COc1cc([N+](=O)[O-])cc(/C=C2/SC(=S)N(Cc3ccccc3)C2=O)c1O	i	i	i	-6.31*	i
CCN1CCCC(OC(=O)c2cc(-c3ccc(C)cc3)nc3ccccc23)C1 (stereo not drawn)	i	i	14*	i	i
CN(C)CCCNC(=S)NCC(c1ccc(Cl)cc1Cl)c1c[nH]c2ccccc12 (stereo not drawn)	i	i	12*	i	i
Fc1ccc(-c2[nH]ncc2CN2CCN(c3ccc(F)cc3)CC2)cc1	i	i	12*	i	i
CN(Cc1cnn(C)c1)C(=O)c1ccc(OC2CCN(CCc3ccccc3)CC2)cc1	i	-6*	i	i	i
CCOc1ccccc1NC(=O)C(C)N1C(=O)c2ccccc2S1(=O)=O (stereo not drawn)	i	i	i	i	i
Cc1ccc(-c2nc(SC(C)C(=O)c3c(N)n(C)c(=O)n(C)c3=O)n[nH]2)cc1 (stereo not drawn)	i	i	i	i	i
CC(C)CCNC(=O)C(c1ccc(O)cc1)N(Cc1ccco1)C(=O)CCC(=O)Nc1nccs1 (stereo not drawn)	i	i	i	i	i
SMILES	TRPC4 act	TRPC4 block	TRPC4 potent	TRPC6 inh	TRPC6 act
CCCCC(=O)N1CCN(c2nc3ccc(F)cc3s2)CC1	78*	i	i	i	i
CN(C)c1ccc(C(c2ccc(N(C)C)cc2)c2ccc([N+](=O)[O-])cc2)cc1	i	i	i	i	i
Cc1cc(C(=O)N/N=C\c2cc(C(C)(C)C)ccc2O)n[nH]1	i	-6*	i	i	i
C/C(=N\NC(=O)c1ccncc1)c1cccc(NC(=O)c2ccc(C(C)(C)C)cc2)c1	i	i	i	i	i
Clc1cc(Cl)cc(C2=NC(Cc3ccccc3)CO2)c1 (stereo not drawn)	132*	i	i	i	i
Cc1noc(/C=C/N(C)C)c1S(=O)(=O)N1CCCC(C(=O)Nc2ccc(F)cc2F)C1 (stereo not drawn)	i	i	i	i	i
Cn1c(=O)c2[nH]c(CN3CCN(Cc4ccccc4)CC3)nc2n(C)c1=O	i	i	i	i	i
CCCC(=O)Nc1c(-c2ccccc2)c(=O)c(C)nn1-c1ccc(Cl)cc1	78*	i	i	i	i
COc1ccccc1OCC(=O)NNc1c2ccccc2nc2ccccc12	i	i	i	i	i
COc1ccc2cc3cc(C(=O)N4CCN(c5ccccn5)CC4)oc3nc2c1	i	i	i	i	i
O=Cc1cc(Cl)ccc1OCCN1CCC(Cc2ccccc2)CC1	i	i	i	i	i
CCOc1cc(C2NC(=O)NC(c3ccccc3)=C2C(C)=O)ccc1OC(C)=O (stereo not drawn)	i	i	i	i	i
CCCSc1nc2cc(C)c(C)cc2n1CC(O)CO (stereo not drawn)	i	i	i	i	i
CO/N=C/c1ccc(N2CCN(C(=O)c3ccc(Cl)cc3Cl)CC2)c([N+](=O)[O-])c1	i	i	12*	i	i
O=C(/C=C/c1ccccc1Cl)N(c1ccccn1)C1CCCCC1	i	i	16*	i	i
O=C(NCCC(=O)N(CCc1ccccc1)Cc1ccccc1)c1ccc(Br)cc1	i	i	i	i	i
COc1ccc(/C=C\c2cc(OC)c(OC)cc2CC[N+](C)(C)C)cc1OC	i	i	i	-7.71*	i
COc1ccc(Cn2c(=O)c3c(nc(NCCO)n3C)n(C)c2=O)cc1	i	i	12*	i	i
CCCCOc1ccc(C(=O)NNC(=S)NC(=O)CC)cc1	73*	i	i	i	i
CC(=O)N1CCc2cc(S(=O)(=O)N3CCc4ccccc43)ccc21	i	i	i	i	i
N#Cc1ccc(NC(=O)Nc2ccc(Cl)cc2)cc1	i	i	i	i	i
Cc1ccc(O)c(NC(=O)C2CC(c3cccc(Br)c3)=NO2)c1 (stereo not drawn)	i	i	i	i	i
C[C@H](NC(CCc1ccccc1)C(=O)O)C(=O)N1CCC[C@H]1C(=O)O (stereo partly drawn)	55*	i	i	i	i
Cc1cc(S(=O)(=O)N2CCC(N3CCCCC3)CC2)ccc1-n1cnnn1	i	i	33*	i	i
